SMILES strings stand for the structures. ≈ marks a conversion by molar mass, not a printed value. Calls of active or inactive are those of the source. The rule behind the calls is not given here.

What is called IC50 is the point on the concentration scale where inhibition reaches its midpoint. A word on the solubility: it is how much of the substance goes into solution per volume. High values mean much dissolved substance, low ones little dissolved substance. The term CC50 denotes the concentration that lowers cell viability or growth by half. A high value points to better tolerance by the cells.

Series [1] has as its system Trypanosoma cruzi. As to the kind of experiment: Induction of ROS production in Trypanosoma cruzi epimastigotes in presence of Cu2+. The format is functional, organism-based. The essentials:
(§1)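 Oxidative stress in parasite cultures was read fluorometrically with the 2,7-dichlorodihydrofluorescein diacetate (DCFH-DA) probe against a negative-control culture, and was also run with metal cations present.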

Series [2] deals with Trypanosoma cruzi. As to the kind of experiment: Antitrypanosomal activity against of Trypanosoma cruzi epimastigotes assessed as increase in IC50 in presence of FA. Format: functional.
Series [3] relates to Leishmania infantum. Description: Antileishmanial activity against Leishmania infantum promastigotes. Format: functional, organism-based.
For series [4], the system named is Trypanosoma cruzi. As to the kind of experiment: Induction of ROS production in Trypanosoma cruzi epimastigotes in presence of Zn2+. Format: functional, organism-based. The essentials:
as §1

Series [5] can be described thus: Selectivity index, ratio of CC50 for mouse J774.1 cells to IC50 for Leishmania infantum promastigotes. Format: toxicity. The conditions noted are these: read-out: Ratio CC50/IC50. In a few lines: (§2)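 Cytotoxicity (CC50) was measured on murine J774.1A macrophages. Selectivity index is CC50 divided by parasite IC50 (promastigote, epimastigote or axenic amastigote). Values are the mean of three independent experiments.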

The test system of series [6] is Leishmania infantum. As to the kind of experiment: Antileishmanial activity against Leishmania infantum promastigotes assessed as increase in IC50 in presence of FA. The format is functional.
Series [7] is described as follows: Solubility of the compound by UV-Vis spectroscopy. Format: physicochemical. In a few lines: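 Solubility in μM was determined by UV-Vis spectroscopy.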
A short description of series [8]: Mutagenicity in Salmonella typhimurium TA98 assessed as number of revertant colonies at 100 uM by Ames test (reference value: 4). The format is toxicity. The conditions noted are these: salmonella enterica subsp. enterica […]. The essentials:
(§3)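 Ames reverse-mutation assay in Salmonella typhimurium TA 98. Revertant colonies were counted at five escalating dose levels alongside a zero-dose (spontaneous revertant) negative control and a 4-nitro-o-phenylenediamine positive control. A compound was called mutagenic when revertants exceeded twice the negative control at two consecutive dose levels.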

For series [9], the system named is Leishmania infantum. Description: Antileishmanial activity against Leishmania infantum promastigotes assessed as decrease in IC50 in presence of zinc(II). The format is functional, organism-based. The essentials:
(§4)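 Parasite proliferation was run in the presence of copper(II), iron(III) or zinc(II) salts, each at 1 μM.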

Series [10] deals with Leishmania infantum. Description: Induction of ROS production in Leishmania infantum promastigotes in presence of Zn2+. The format is functional, organism-based. In a few lines: as §1
In series [11] the test system is Leishmania infantum. As to the kind of experiment: Antileishmanial activity against Leishmania infantum promastigotes assessed as decrease in IC50 in presence of copper(II). Format: functional, organism-based. The essentials: as §4
Series [12] can be described thus: Selectivity index, ratio of CC50 for mouse J774.1 cells to IC50 for Trypanosoma cruzi epimastigotes. The format is toxicity. The conditions noted are these: read-out: Ratio CC50/IC50. The essentials: as §2
Series [13] in a line: Cytotoxicity against mouse J774.1 cells. Format: toxicity, cell-based. The essentials: as §2
Series [14] is described as follows: Mutagenicity in Salmonella typhimurium TA98 assessed as number of revertant colonies at 300 uM by Ames test (reference value: 4). Format: toxicity. The conditions noted are these: salmonella enterica subsp. enterica […]. The essentials:
as §3
In general terms: The Ames test detects mutagens through reverse mutation in bacteria.

The test system of series [15] is Trypanosoma cruzi. Description: Induction of ROS production in Trypanosoma cruzi epimastigotes in presence of Fe3+. The format is functional, organism-based. In a few lines:
as §1

Series [16] can be described thus: Selectivity index, ratio of CC50 for mouse J774.1 cells to IC50 for Leishmania infantum amastigotes. Format: toxicity. The settings on record: read-out: Ratio CC50/IC50. The essentials:
as §2

Series [17] can be described thus: Mutagenicity in Salmonella typhimurium TA98 assessed as number of revertant colonies at 9000 uM by Ames test (reference value: 4). Format: toxicity. The conditions noted are these: salmonella enterica subsp. enterica […]. The essentials: as §3
For series [18], the system named is Trypanosoma cruzi. Description: […] activity against Trypanosoma cruzi epimastigotes assessed as change in parasites in presence of iron(III). Format: functional, organism-based. The essentials:
as §4

For series [19], the system named is Trypanosoma cruzi. As to the kind of experiment: […] activity against Trypanosoma cruzi epimastigotes assessed as change in parasites in presence of copper(II). Format: functional, organism-based. In a few lines: as §4
Series [20] is described as follows: Mutagenicity in Salmonella typhimurium TA98 assessed as number of revertant colonies at 3000 uM by Ames test (reference value: 4). The format is toxicity. The conditions noted are these: salmonella enterica subsp. enterica […]. The essentials:
as §3

Series [21] is described as follows: Mutagenicity in Salmonella typhimurium TA98 assessed as number of revertant colonies at 1000 uM by Ames test (reference value: 4). Format: toxicity. The settings on record: salmonella enterica subsp. enterica […]. The essentials: as §3
In series [22] the test system is Trypanosoma cruzi. As to the kind of experiment: Antitrypanosomal activity against of Trypanosoma cruzi epimastigotes. Format: functional, organism-based.
The subject of series [23] is Leishmania infantum. As to the kind of experiment: Antileishmanial activity against Leishmania infantum axenic amastigotes. The format is functional, organism-based.
Series [24] relates to Leishmania infantum. Description: Induction of ROS production in Leishmania infantum promastigotes in presence of Fe3+. The format is functional, organism-based. In a few lines: as §1
In series [25] the test system is Trypanosoma cruzi. Description: […] activity against Trypanosoma cruzi epimastigotes assessed as change in parasites in presence of zinc(II). The format is functional, organism-based. In a few lines:
as §4

In series [26] the test system is Leishmania infantum. As to the kind of experiment: Antileishmanial activity against Leishmania infantum promastigotes assessed as decrease in IC50 in presence of iron(III). The format is functional, organism-based. The essentials: as §4
Series [27] deals with Trypanosoma cruzi. As to the kind of experiment: Antitrypanosomal activity against of Trypanosoma cruzi epimastigotes in presence of FA. The format is functional, organism-based.
Series [28] has as its system Leishmania infantum. Description: Induction of ROS production in Leishmania infantum promastigotes in presence of Cu2+. Format: functional, organism-based. In a few lines: as §1
In series [29] the test system is Leishmania infantum. As to the kind of experiment: Induction of ROS production in Leishmania infantum promastigotes by DCFH-DA staining based flow cytometry analysis. Format: functional, organism-based. The essentials: as §1
In general terms: In flow cytometry, cells or beads pass a laser one at a time.

The subject of series [30] is Trypanosoma cruzi. As to the kind of experiment: Induction of ROS production in Trypanosoma cruzi epimastigotes by DCFH-DA staining based flow cytometry analysis. The format is functional, organism-based. The essentials: as §1
Series [31] can be described thus: Mutagenicity in Salmonella typhimurium TA98 assessed as number of revertant colonies at 90 uM by Ames test (reference value: 4). The settings on record: salmonella enterica subsp. enterica […]. Format: toxicity. In a few lines:
as §3

Series [32] concerns Trypanosoma cruzi. As to the kind of experiment: Induction of NO production in Trypanosoma cruzi epimastigotes by Griess method. The format is functional, organism-based. The essentials: (§5)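 NO production in parasite cultures was measured at three test concentrations, either 25, 50 and 100 μM or 1, 5 and 10 μM depending on the compound.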
Background: Griess reagent forms a coloured azo dye with nitrite.

The nature of series [33]: Mutagenicity in Salmonella typhimurium TA98 assessed as number of revertant colonies at 270 uM by Ames test (reference value: 4). Format: toxicity. The settings on record: salmonella enterica subsp. enterica […]. In a few lines: as §3
Series [34] has as its system Leishmania infantum. Description: Induction of NO production in Leishmania infantum promastigotes by Griess method. Format: functional, organism-based. In a few lines:
as §5

Series [35] is described as follows: Mutagenicity in Salmonella typhimurium TA98 assessed as number of revertant colonies at 7500 uM by Ames test (reference value: 4). Format: toxicity. The settings on record: salmonella enterica subsp. enterica […]. In a few lines:
as §3

The nature of series [36]: Mutagenicity in Salmonella typhimurium TA98 assessed as number of revertant colonies at 2500 uM by Ames test (reference value: 4). The format is toxicity. The conditions noted are these: salmonella enterica subsp. enterica […]. The essentials: as §3
The subject of series [37] is Trypanosoma cruzi. As to the kind of experiment: Induction of NO production in Trypanosoma cruzi epimastigotes at highest concentration by Griess method. The format is functional. In a few lines: as §5
Series [38] can be described thus: Mutagenicity in Salmonella typhimurium TA98 assessed as number of revertant colonies at 830 uM by Ames test (reference value: 4). Format: toxicity. The settings on record: salmonella enterica subsp. enterica […]. The essentials:
as §3

In series [39] the test system is Leishmania infantum. Description: Induction of NO production in Leishmania infantum promastigotes at highest concentration by Griess method. The format is functional. The essentials:
as §5

The nature of series [40]: Mutagenicity in Salmonella typhimurium TA98 assessed as number of revertant colonies at 20 uM by Ames test (reference value: 4). The format is toxicity. The settings on record: salmonella enterica subsp. enterica […]. In a few lines: as §3

For `O=[N+]([O-])c1ccc(/C=N/N=c2\[nH]c(-c3ccc(F)cc3)nc3ccccc23)o1`, the result in the series on Trypanosoma cruzi [1], in the series with Trypanosoma cruzi [4], in the series with Leishmania infantum [9], in the series with Leishmania infantum [10], in the series on Leishmania infantum [11] and in the series with Trypanosoma cruzi [15] was Active. The result in the series on Leishmania infantum [24], in the series on Leishmania infantum [26] and in the series on Leishmania infantum [28] was Active. Further, the Activity in the series on Trypanosoma cruzi [2] is given as 38%; with Leishmania infantum [6], 31%; in series [8] it was 2; in series [14] it was 2.5; in series [17] it was 3; in series [20], 3. The Activity in series [21] was determined as 3.5. The IC50 came to 4.56 µM in the series on Leishmania infantum [3], 4.08 µM in the series on Trypanosoma cruzi [22], 3.52 µM in the series with Leishmania infantum [23] and 6.54 µM with Trypanosoma cruzi [27]. For the same compound, the selectivity ratio in series [5] came out at 15.1; in [12] it was 16.8; in series [16], 19.6. The compound also registered a solubility in [7] of 5.11 µM (≈ 1.93 µg/mL). The CC50 in series [13] is 69.1 µM. Further, the outcome in the series on Trypanosoma cruzi [18], in the series with Trypanosoma cruzi [19] and in the series on Trypanosoma cruzi [25] was inactive.

With `O=[N+]([O-])c1ccc(/C=N/N=c2\[nH]c(-c3cccc(Cl)c3)nc3ccccc23)o1`, the outcome with Trypanosoma cruzi [1], with Leishmania infantum [29], in the series on Trypanosoma cruzi [30], in the series with Trypanosoma cruzi [4], with Leishmania infantum [9] and in the series on Leishmania infantum [10] was Active. Moreover, the result in the series on Leishmania infantum [11], with Trypanosoma cruzi [15], with Leishmania infantum [24], in the series with Leishmania infantum [26] and in the series with Leishmania infantum [28] was Active. The IC50 in the series on Leishmania infantum [3] was found to be 0.77 µM; in the series with Trypanosoma cruzi [22], 0.77 µM; in the series on Leishmania infantum [23], 0.89 µM. Moreover, the Activity in [31] was 3; in the series on Trypanosoma cruzi [32], “Dose-Dependent Effect”; in series [33], 10; in the series with Leishmania infantum [34], “Dose-Dependent Effect”; in series [35], 9.5; in series [36] it was 10.5. Further, the figures for the Activity (in the series on Trypanosoma cruzi [37]; in [38]; with Leishmania infantum [39]) were 1 µM, 9.5 and 2 µM, respectively. Further, the selectivity ratio came to 54 in series [5], 60.2 in series [12] and 46.7 in series [16]. Further, in [7], the solubility turned out to be 7.11 µM (≈ 2.8 µg/mL). Further, half-maximal cytotoxicity in series [13] (CC50) was put at 41.6 µM. Moreover, the outcome with Trypanosoma cruzi [18], in the series on Trypanosoma cruzi [19] and with Trypanosoma cruzi [25] was inactive.

Consider `Nc1ccc([N+](=O)[O-])cc1N`, for which the Activity in series [40] was found to be 365.

The values are drawn from ChEMBL document CHEMBL5329191, “Optimization of the 2-arylquinazoline-4(3H)one scaffold for a selective and potent antitrypanosomal agent: modulation of the mechanism of action through chemical functionalization” (RSC Med Chem, 2023).
